{"source": "ChEMBL document CHEMBL1135823", "about": "“Discovery and SAR of a novel selective and orally bioavailable nonpeptide classical competitive inhibitor class of protein-tyrosine phosphatase 1B” (J Med Chem, 2002)", "key": {"[1]": {"target": "T1, Receptor-type tyrosine-protein phosphatase C (Homo sapiens, UniProt P08575)", "T1 sequence (P08575 whole entry)": "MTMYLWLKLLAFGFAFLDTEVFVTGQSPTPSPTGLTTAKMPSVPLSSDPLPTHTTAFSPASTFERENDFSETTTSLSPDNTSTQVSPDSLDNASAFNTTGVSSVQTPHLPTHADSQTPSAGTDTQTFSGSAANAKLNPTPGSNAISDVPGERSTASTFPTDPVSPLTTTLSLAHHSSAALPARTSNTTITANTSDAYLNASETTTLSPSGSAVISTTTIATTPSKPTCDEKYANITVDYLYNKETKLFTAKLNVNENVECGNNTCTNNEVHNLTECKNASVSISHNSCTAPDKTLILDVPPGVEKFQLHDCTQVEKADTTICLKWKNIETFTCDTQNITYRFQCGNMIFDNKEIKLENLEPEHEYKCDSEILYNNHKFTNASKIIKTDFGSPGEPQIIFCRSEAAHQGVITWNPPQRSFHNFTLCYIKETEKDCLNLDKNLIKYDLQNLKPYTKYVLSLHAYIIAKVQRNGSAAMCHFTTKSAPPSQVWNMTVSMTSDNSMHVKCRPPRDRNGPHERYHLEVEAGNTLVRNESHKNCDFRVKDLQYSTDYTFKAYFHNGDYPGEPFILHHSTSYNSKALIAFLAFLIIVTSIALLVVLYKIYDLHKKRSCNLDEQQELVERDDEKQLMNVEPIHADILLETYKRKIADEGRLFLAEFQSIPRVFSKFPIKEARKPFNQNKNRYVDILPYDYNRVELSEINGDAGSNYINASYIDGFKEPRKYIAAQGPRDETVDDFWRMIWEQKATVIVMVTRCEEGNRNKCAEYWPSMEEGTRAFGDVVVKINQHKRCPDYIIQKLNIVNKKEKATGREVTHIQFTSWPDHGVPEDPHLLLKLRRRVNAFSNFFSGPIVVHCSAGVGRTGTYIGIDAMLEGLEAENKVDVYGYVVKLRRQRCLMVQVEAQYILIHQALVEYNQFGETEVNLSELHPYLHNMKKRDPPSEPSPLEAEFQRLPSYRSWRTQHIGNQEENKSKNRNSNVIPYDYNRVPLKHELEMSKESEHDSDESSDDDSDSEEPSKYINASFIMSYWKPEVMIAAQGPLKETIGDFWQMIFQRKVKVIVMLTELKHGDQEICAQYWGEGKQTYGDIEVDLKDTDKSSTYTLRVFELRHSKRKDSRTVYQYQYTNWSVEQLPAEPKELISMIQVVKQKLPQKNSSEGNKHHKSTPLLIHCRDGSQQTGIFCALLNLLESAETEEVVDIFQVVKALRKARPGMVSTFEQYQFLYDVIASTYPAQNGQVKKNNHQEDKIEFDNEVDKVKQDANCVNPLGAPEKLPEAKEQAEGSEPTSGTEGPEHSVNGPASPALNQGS", "experiment": "Inhibitory effect against human CD45 tyrosine phosphatase using p-nitrophenyl phosphate substrate at a pH 7.0", "summary_of_the_method": "(§1)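 Ki from pNPP hydrolysis assays at pH 7 with recombinant PTPs (CD45, LAR, PTPα).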"}, "[2]": {"target": "T2, Tyrosine-protein phosphatase non-receptor type 1 (Homo sapiens, UniProt P18031)", "T2 sequence (P18031 whole entry)": "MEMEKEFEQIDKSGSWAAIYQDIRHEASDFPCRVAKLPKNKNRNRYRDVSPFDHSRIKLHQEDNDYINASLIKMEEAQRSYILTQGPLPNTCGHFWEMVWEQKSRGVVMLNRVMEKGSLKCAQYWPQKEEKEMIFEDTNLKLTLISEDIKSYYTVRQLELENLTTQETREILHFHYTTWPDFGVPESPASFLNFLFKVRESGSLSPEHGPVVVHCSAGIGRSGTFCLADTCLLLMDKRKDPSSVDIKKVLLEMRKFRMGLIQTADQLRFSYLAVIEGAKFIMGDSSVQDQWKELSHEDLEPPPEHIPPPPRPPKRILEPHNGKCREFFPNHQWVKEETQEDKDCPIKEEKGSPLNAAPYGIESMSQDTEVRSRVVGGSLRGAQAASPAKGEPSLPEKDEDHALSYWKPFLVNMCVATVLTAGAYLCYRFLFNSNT", "experiment": "Inhibition of human recombinant Protein-tyrosine phosphatase 1B.", "summary_of_the_method": "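Enzyme is a soluble recombinant human PTP1B (residues 1–321). Ki is measured at pH 5.5 with p-nitrophenyl phosphate (pNPP) as substrate.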"}, "[3]": {"target": "T2, Tyrosine-protein phosphatase non-receptor type 1", "experiment": "Inhibitory effect against recombinant human protein-tyrosine phosphatase 1B (PTP1B), using p-nitrophenyl phosphate substrate at pH 5.5."}, "[4]": {"target": "Receptor-type tyrosine-protein phosphatase F (Homo sapiens, UniProt P10586)", "sequence (P10586 whole entry)": "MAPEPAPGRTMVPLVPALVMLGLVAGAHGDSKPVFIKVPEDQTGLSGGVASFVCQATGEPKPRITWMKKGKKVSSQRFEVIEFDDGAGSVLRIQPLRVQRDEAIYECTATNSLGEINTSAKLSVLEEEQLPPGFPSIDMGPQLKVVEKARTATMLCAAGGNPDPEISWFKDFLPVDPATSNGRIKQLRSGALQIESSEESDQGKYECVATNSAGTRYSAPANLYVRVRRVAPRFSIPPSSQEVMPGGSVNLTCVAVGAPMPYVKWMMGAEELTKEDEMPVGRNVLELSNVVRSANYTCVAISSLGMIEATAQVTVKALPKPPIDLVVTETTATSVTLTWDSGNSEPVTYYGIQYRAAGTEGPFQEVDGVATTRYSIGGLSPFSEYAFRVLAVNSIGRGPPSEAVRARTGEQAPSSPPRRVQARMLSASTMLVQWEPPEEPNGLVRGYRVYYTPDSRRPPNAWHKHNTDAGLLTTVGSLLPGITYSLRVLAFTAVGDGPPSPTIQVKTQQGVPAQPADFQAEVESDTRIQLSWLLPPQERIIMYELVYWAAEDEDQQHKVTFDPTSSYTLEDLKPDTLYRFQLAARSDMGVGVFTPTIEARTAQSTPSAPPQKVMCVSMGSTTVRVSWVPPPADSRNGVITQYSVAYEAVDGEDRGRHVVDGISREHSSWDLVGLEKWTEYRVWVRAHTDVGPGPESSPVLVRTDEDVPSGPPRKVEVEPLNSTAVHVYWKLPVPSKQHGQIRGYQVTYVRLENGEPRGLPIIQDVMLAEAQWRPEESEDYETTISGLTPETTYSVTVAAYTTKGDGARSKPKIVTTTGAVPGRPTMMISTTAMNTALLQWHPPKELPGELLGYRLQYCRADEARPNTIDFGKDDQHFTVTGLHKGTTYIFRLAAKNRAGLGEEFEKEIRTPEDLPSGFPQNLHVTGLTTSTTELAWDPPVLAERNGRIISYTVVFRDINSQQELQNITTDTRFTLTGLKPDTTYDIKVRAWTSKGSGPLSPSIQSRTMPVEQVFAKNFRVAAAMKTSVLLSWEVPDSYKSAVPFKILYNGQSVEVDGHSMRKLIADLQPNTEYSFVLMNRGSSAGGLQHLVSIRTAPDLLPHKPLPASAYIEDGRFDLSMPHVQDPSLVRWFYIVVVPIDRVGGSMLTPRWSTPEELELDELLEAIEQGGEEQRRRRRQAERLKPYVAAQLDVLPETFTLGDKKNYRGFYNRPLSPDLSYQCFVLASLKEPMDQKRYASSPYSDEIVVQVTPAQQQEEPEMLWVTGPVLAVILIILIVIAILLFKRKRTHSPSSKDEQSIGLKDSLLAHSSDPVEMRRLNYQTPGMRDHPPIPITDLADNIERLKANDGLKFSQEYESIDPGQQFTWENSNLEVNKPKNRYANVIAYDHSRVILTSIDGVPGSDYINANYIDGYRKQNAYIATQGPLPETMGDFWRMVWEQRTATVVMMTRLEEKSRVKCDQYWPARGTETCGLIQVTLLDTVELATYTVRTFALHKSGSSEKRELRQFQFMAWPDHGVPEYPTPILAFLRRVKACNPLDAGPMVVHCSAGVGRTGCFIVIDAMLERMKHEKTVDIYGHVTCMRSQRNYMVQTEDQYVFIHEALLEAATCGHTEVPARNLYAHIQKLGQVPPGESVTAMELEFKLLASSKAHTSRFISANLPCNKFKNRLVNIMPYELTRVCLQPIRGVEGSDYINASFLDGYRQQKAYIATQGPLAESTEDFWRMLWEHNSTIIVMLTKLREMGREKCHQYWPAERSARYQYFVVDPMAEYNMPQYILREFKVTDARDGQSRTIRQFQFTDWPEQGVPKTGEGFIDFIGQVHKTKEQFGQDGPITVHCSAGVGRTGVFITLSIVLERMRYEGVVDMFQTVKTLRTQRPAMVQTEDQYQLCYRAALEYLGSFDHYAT", "experiment": "Inhibitory effect against human Protein-tyrosine phosphatase Lar using p-nitrophenyl phosphate substrate at a pH 7.0", "summary_of_the_method": "as §1"}, "[5]": {"target": "Receptor-type tyrosine-protein phosphatase alpha (Homo sapiens, UniProt P18433)", "sequence (P18433 whole entry)": "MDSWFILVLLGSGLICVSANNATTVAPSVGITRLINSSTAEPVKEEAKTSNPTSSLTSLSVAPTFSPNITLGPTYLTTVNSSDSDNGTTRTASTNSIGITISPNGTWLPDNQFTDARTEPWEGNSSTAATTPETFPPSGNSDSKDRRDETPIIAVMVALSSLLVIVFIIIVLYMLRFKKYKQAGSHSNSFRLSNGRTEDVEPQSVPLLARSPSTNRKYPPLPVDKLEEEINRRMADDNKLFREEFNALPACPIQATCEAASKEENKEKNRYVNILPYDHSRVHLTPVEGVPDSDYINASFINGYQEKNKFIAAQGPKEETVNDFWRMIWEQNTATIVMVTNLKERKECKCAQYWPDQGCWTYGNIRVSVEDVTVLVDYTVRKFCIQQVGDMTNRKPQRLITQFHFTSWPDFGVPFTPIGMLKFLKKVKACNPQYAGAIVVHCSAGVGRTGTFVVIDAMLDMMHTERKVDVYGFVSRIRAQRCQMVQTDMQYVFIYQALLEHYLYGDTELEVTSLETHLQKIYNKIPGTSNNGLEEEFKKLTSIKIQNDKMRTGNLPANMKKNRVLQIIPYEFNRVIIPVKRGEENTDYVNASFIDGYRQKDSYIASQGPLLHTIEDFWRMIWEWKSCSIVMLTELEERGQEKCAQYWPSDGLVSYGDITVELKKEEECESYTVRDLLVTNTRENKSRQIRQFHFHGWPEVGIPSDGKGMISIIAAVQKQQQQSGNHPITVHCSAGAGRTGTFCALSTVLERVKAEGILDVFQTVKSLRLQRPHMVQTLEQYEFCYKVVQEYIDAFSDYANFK", "experiment": "Inhibitory effect against human Protein-tyrosine phosphatase alpha (PTPalpha) using p-nitrophenyl phosphate substrate at a pH 7.0", "summary_of_the_method": "as §1"}, "[6]": {"experiment": "Oral bioavailability", "assay_type": "ADME, organism-based", "details": "eutheria, in vivo, read-out: f (po)"}, "[7]": {"experiment": "Pharmacokinetic Parameter t1/2 was reported for Protein Tyrosine Phosphatase 1B", "assay_type": "ADME, organism-based", "details": "in vivo"}, "[8]": {"experiment": "Pharmacokinetic Parameter clearance was reported for Protein Tyrosine Phosphatase 1B", "assay_type": "ADME, organism-based", "details": "in vivo"}, "[9]": {"experiment": "Pharmacokinetic Parameter Vss was reported for Protein Tyrosine Phosphatase 1B", "assay_type": "ADME, organism-based", "details": "in vivo; read-out: Vss"}}, "note": "Values joined by “and” are separate entries in the source; they are usually repeats but may differ in a detail not shown here. Equal values may be shown once.", "data": [{"smiles": "O=C(O)C(=O)Nc1sc2c(c1C(=O)O)CCN(CCc1ccccc1)C2", "values": [{"measurement": "Ki", "setting": "[1]", "result": 1400, "unit": "µM"}, {"measurement": "Ki", "setting": "[2]", "result": "3.2 µM and 7.2 µM"}, {"measurement": "Ki", "setting": "[3]", "result": 0.27, "unit": "µM"}, {"measurement": "Ki", "setting": "[4]", "result": 2100, "unit": "µM"}, {"measurement": "Ki", "setting": "[5]", "result": 2100, "unit": "µM"}, {"measurement": "bioavailability", "setting": "[6]", "result": 13, "unit": "%"}, {"measurement": "half-life", "setting": "[7]", "result": 2.82, "unit": "h"}, {"measurement": "clearance", "setting": "[8]", "result": 0.384, "unit": "L/h/kg"}, {"measurement": "Vd", "setting": "[9]", "result": 0.9, "unit": "L/kg"}]}]}
